Most compounds without a hit are left out; they make up all but 2.8% or so of the library.
PP1 counter: counter-screen for PP5 inhibitors: inhibitors of human PP1-alpha; purified PP1alpha, OMFP fluorescence; P62136; AID 2235; inhibition, % at 6.7 µM; actives 0.9% (n = 320,000);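 active means inhibition above the mean inhibition of all tested compounds plus 3 SD, computed separately for each screening campaign, cut at about 15% in these data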
Target sequence (P62136 whole entry, looked up): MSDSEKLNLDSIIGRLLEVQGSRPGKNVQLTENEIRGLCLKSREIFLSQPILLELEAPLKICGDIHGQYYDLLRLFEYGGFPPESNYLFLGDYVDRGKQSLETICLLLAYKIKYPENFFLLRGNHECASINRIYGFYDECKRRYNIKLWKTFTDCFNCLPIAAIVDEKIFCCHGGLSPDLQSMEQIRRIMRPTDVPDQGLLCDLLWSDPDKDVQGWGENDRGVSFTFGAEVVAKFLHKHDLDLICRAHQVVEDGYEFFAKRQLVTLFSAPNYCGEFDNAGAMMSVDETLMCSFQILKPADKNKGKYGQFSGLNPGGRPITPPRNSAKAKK
UBC13 polyUb: human UBC13 polyubiquitination inhibition | P61088 | UBC13 polyubiquitin chain formation, TR-FRET | inhibition, % at 20 µM | actives 0.47% (n = 330,000); in the data active means inhibition above about 45%, passing the limit was not always enough; inconclusive means no clear call, values can overlap the other calls
Target sequence (P61088 whole entry, looked up): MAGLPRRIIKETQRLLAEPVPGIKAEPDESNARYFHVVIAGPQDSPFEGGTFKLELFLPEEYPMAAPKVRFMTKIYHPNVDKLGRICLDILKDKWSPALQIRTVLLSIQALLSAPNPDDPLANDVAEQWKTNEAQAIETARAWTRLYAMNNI
p-CIP stab down: p/CIP protein destabilization; actives 0.01% (n = 290,000); F442A p/CIP-EGFP cells, EGFP fluorescence, 16 h; AID 1984; decrease of EGFP signal, % at 10 µM; Q05BA5;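 active means EGFP signal decrease of at least 30% at 10 µM or well 3 SD below plate mean, unless failing retest; inactive means the rest, including hits failing retest or dose response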
AI-2 QS modul: modulators of Vibrio harveyi AI-2 quorum sensing system | Vibrio harveyi JMH597 AI-2 luminescence/OD600 ratio, 9 h; hits give low values; strain lacks LuxN and CqsS sensors; 0 = neutral-control median | activity change, % at 7.5 µM | actives 0.4% (n = 300,000) | AID 2094; in the data active means activity change below about -75%, passing the limit was not always enough; inconclusive means no clear call, values can overlap the other calls;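 further: luminescence divided by OD600 gain over 9 h not by final OD600 alone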
T cruzi inh: T. cruzi replication inhibition. actives 1.4% (n = 300,000). inhibition, % (test concentration not listed). T. cruzi beta-gal in NIH3T3, luminescence, 90 h;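 active means mean inhibition across valid replicates above about 55%, limit read from the data; inconclusive means mean below that limit but half or more replicates reach it; inactive means mean below it, under half of replicates reach it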;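 further: signal also drops with host cell toxicity which is not excluded here; 0% = plate median of DMSO wells and 100% = zero luminescence signal; higher percent means less beta-gal luminescence so fewer parasites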
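System: NIH/3T3 fibroblasts plus reporter T. cruzi. Medium: DMEM plus 2% FBS. Probe or stimulus: 5000 reporter trypomastigotes per well. Compound: single 50 nL compound addition per well in DMSO. Incubation: co-culture of at least 90 h after 3 h attachment. Detection: GalScreen β-gal luminescence, detergent lysis, 60 min. Evaluation: parasite load inhibition, %.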
An asterisk follows results filed as active; u = inconclusive; x = not tested or not shown.

SMILES	PP1 counter	UBC13 polyUb	p-CIP stab down	AI-2 QS modul	T cruzi inh
COc1ccc(OCC(=O)NCCNC(=O)c2ccccn2)cc1	1	0	9	23	-6
O=C(CCCn1cnc([N+](=O)[O-])n1)Nc1ccc(Cl)cc1Cl	0	-8	-14	23	58*
C(=N\NCc1ccccc1)/c1ccc2nccnc2c1	0	-18	-5	-46	7
NS(=O)(=O)c1cccc(NC(=O)CN2CCN(S(=O)(=O)c3ccc4c(c3)OCCO4)CC2)c1	x	6	x	x	x
Fc1ccc(CSc2nnc(-c3ccncc3)o2)cc1	-2	5	0	-78*	0
CC1CCN(c2c(NCC3CCC(C(=O)NCc4ccccc4Cl)CC3)c(=O)c2=O)CC1 (stereo unspecified)	-3	0	-3	19	-10
CCOC(=O)C1=C(CC)Nc2ccccc2N/C1=N\S(=O)(=O)c1cccc(C(C)=O)c1	x	-14	x	x	x
CC(C)Oc1ccc(C2NC(=O)c3ccccc3O2)cc1 (stereo unspecified)	-4	8	-71	9	-3
CC1CCCN(S(=O)(=O)c2ccc(C(=O)Nc3nnc(-c4ccccc4Cl)o3)cc2)C1 (stereo unspecified)	-1	-25	7	11	41
Cc1ccc(/C=N/NC(=O)c2ccncc2)cc1	-2	-6	3	38	-8
O=C(/C=C(\c1ccc(Cl)cc1)n1cncn1)c1ccc(Cl)cc1	1	0	-4	19	65*
CN1/C(=C/C(=S)NC(=O)C2(C)CC2(Cl)Cl)C(C)(C)c2ccccc21 (stereo unspecified)	5	-36	-34	16	55*
COc1ccccc1C(=O)Nc1ccnn1C1CCN(Cc2ccccc2OCCO)CC1	1	-2	-2	18	-15
C=C(C)C(=O)Nc1ccc2c(c1)OCCOCCOCCO2	17*	-13	5	16	-6
O=S(=O)(c1ccc(F)cc1)n1cnc2ccccc21	3	-3	-6	2	-4
Cc1cc(NC(=O)c2ccc(F)cc2)n(C)n1	-4	2	-5	25	-13
CN1/C(=C\P(=O)(N(C)C)N(C)C)C(C)(C)c2ccccc21	-2	9	-10	11	62*
CC(Oc1ccc(Br)cc1)C(=O)NNC(=O)CCN1CCN(c2ccccc2)CC1 (stereo unspecified)	-3	-3	x	-92*	-16
Cc1ccc(CCC(=O)Nc2ccc(Br)cc2)o1	x	1	-7	-88*	-12
CCN(CC)c1ccc(NC(=O)COc2ccc(N(C)S(=O)(=O)c3cccs3)cc2)cc1	2	-14	-6	13	61*
Cc1ccc(S(=O)(=O)c2c(C)cc(C)nc2Cl)c(C)c1	-2	3	0	15	59*
NC(N)=NCCCC(NC(=O)c1ccccc1)C(=O)Nc1ccc([N+](=O)[O-])cc1 (stereo unspecified)	-1	27	x	0	-10
CC1CCN(C(=O)c2[nH]cnc2C(=O)Nc2ccccc2)CC1	x	15	x	x	x
N#CCC(=O)NNC(=S)NC(=O)C(c1ccccc1)c1ccccc1	-2	-4	-20	25	-3
CN(CC(=O)Nc1ccc(Cl)c(C(F)(F)F)c1)C(=O)C1(c2ccccc2)CC1	-1	1	x	1	3
SMILES	PP1 counter	UBC13 polyUb	p-CIP stab down	AI-2 QS modul	T cruzi inh
Cc1[nH]c2ccc(F)cc2c1CCN(Cc1cccnc1)C(=S)Nc1cccc(F)c1	-2	3	-22	9	65*
CCC(C)n1c(C)nc2c(c1=O)c1nc3ccccc3nc1n2CCC1=CCCCC1 (stereo unspecified)	-1	22	0	34	59*
CCS(=O)(=O)N1CCN(c2ccc(C(=O)N3CCOCC3)cc2[N+](=O)[O-])CC1	-3	-6	-13	17	-3
CCOc1ccc2nc(NC(=O)C3CCCN(S(=O)(=O)c4cccs4)C3)sc2c1 (stereo unspecified)	5	-7	-8	20	61*
CCN(CC)CCn1c2ccccc2c2cnc(N)c(C#N)c21	4	19	-13	12	65*
C/C(Cn1nnc([N+](=O)[O-])n1)=N\NC(=O)c1cccc(Cl)c1	-2	1	1	25	57*
O=C(NC(=S)Nc1nc(-c2ccc(Br)cc2)cs1)c1ccco1	-1	-2	15	21	14
CCCCOc1ccc(-c2nc(=S)[nH][nH]2)cc1	-1	-2	-7	-89*	-11
COc1ccc(NC(=O)C2CCN(c3cnccn3)CC2)cc1OC	-1	0	-5	22	5
COc1cc(C(=O)NC2CCCNC2)cc(OC)c1OC (stereo unspecified)	x	x	-9	x	x
O=C(Nc1nc2c(s1)CCCC2)c1ccc(S(=O)(=O)N2CCCc3ccccc32)cc1	6	-10	-11	12	60*
O=C(Nc1ccccc1N1CCN(C(=O)c2ccc(Cl)cc2)CC1)c1ccc(Br)cc1	16*	7	-2	18	64*
CCc1ccc2c(c1)C(=O)C(=O)N2CC(=O)Nc1ccc(NC(=O)c2ccccn2)cc1	16*	-38	6	16	-2
N#Cc1c(N)n(CCCN2CCOCC2)c2nc3ccccc3nc12	-2	10	-7	x	x
CC1=C(C)C(C)=C(C#N)C(=C(C#N)C#N)N1	-5	31	-26	-9	-1
CCCC(C(=O)NC1CCCC1)N(CC1CCCO1)C(=O)c1snc(C(N)=O)c1N (stereo unspecified)	-10	22	-1	12	2
COc1cc(Nc2ccc(C)cc2)c([N+](=O)[O-])nc1[N+](=O)[O-]	2	-15	-9	33	60*
COc1cccc(CNC(=O)CCC2CCCN(Cc3cc4ccccc4o3)C2)c1 (stereo unspecified)	-3	10	-7	16	62*
N/C(=N/OC(=O)c1ccc(Cl)cc1)c1ncc([N+](=O)[O-])s1	-3	-7	-13	24	19
CCn1nc(C)c(CN2CCCC(C(=O)c3cccc(OC(C)C)c3)C2)c1C (stereo unspecified)	1	0	-4	32	65*
Cc1ccc(S(=O)(=O)c2ncccc2[N+](=O)[O-])cc1	5	-3	-40	36	65*
C/C(=N\OC(=O)NC1CCCCC1)c1sc(-c2ccccc2)nc1C	0	-7	-8	31	58*
CCN1CCCC1CNC(=O)c1ccc(Sc2ccc(F)cc2)c([N+](=O)[O-])c1 (stereo unspecified)	1	-5	-10	3	62*
CCOC(=O)/C=C1/N(C)c2ccccc2C1(C)C	-1	-2	0	-14	-7
CCCCCCCCCCCCN1[C@@H](CC(=O)O)c2cc(F)ccc2S1(=O)=O	16*	-20	x	10	1
COc1cccc(-c2sc3ccc(OC)cc3c2-c2ccc(C(N)=O)cc2)c1	-4	4	x	x	x
O=[N+]([O-])c1ccc(C=Nc2cccc3ccccc23)s1	0	-23	-4	30	61*

Source: PubChem (several laboratories)
